Measured values gathered from unrelated publications.
Each line is one published result; the experiments were not run side by side.
MAOA: Amine oxidase [flavin-containing] A (MAOA, Homo sapiens, UniProt P21397)
CDKL2: Cyclin-dependent kinase-like 2 (CDKL2, Homo sapiens, UniProt Q92772)
ADRA1A: Alpha-1A adrenergic receptor (ADRA1A, Homo sapiens, UniProt P35348)
Rps6ka1: Ribosomal protein S6 kinase alpha-1 (Rps6ka1, Rattus norvegicus, UniProt Q63531)
HIPK3: Homeodomain-interacting protein kinase 3 (HIPK3, Homo sapiens, UniProt Q9H422)

O=C(Nc1ccc([N+](=O)[O-])cc1)c1ccc([N+](=O)[O-])cc1Cl
inhibition (MAOA; enzyme activity, inhibitor; 1 µM, 20 min): 13%

Nc1ncnc2occ(-c3ccc(NC(=O)Nc4cc(C(F)(F)F)ccc4F)cc3)c12
remaining signal (CDKL2; cell-free assay; 20 µM): 0.6%

O=C(c1ccc(Cl)cc1)N(Cc1ccccc1)C1CCCCC1
inhibition (ADRA1A; cell-free assay; 10 µM): 17%

CC[C@H](C)[C@H](NC(=O)[C@H](CC(=O)O)NC(=O)[C@@H](NC(=O)[C@H](Cc1ccccc1)NC(=O)[C@H](C)NC(=O)[C@H](Cc1ccccc1)NC(=O)[C@@H]1CCCN1C(=O)[C@H](C)NC(=O)[C@@H](NC(=O)[C@H](CO)NC(=O)[C@H](Cc1ccccc1)NC(=O)[C@H](CCCNC(=N)N)NC(=O)[C@H](CCCNC(=N)N)NC(=O)[C@@H](N)CC(C)C)[C@@H](C)O)[C@@H](C)CC)C(=O)N[C@@H](CC(N)=O)C(=O)N[C@@H](CC(=O)O)C(=O)N[C@H](C(=O)N[C@H](C(=O)N[C@@H](CC(N)=O)C(=O)N[C@@H](Cc1ccccc1)C(=O)O)[C@@H](C)CC)C(C)C
kon (Integrin alpha-V/beta-3 (Homo sapiens, UniProt P05106+P06756); binding, BLI): 1e+06 M⁻¹ s⁻¹

COc1cc(Cl)c(C(=O)N[C@@H](CN[C@H]2CC[C@@H](N)CC2)Cc2ccc(C#N)cc2)cc1-c1ccc(CN[C@H](C)c2ccc(C)cc2)o1
remaining activity (Cyclin-dependent kinase-like 4 (CDKL4, Homo sapiens, UniProt Q5MAI5); enzyme activity, inhibitor; 1 µM): 90%

COc1cc([N+](=O)[O-])ccc1NC(=O)c1cc(Cl)ccc1O
inhibition (MAOA; enzyme activity, inhibitor; 1 µM, 20 min): 9%

Cc1ccc(NC(=O)c2ccc(C)c(C(F)(F)F)c2)cc1C#Cc1nn(C2CCC(O)CC2)c2ncnc(N)c12 (centres unmarked)
remaining signal (Rps6ka1; cell-free assay; 10 µM): 20%

O=C(Nc1ccc([N+](=O)[O-])cc1[N+](=O)[O-])c1ccccc1
inhibition (MAOA; enzyme activity, inhibitor; 1 µM, 20 min): 82%

COc1cc(NC(C)=O)c(Cl)cc1C(=O)Nc1nccs1
inhibition (Histamine H2 receptor (HRH2, Homo sapiens, UniProt P25021); cell-free assay; 10 µM): -21.7%

CC[C@H](C)[C@H](NC(=O)[C@H](CCC(N)=O)NC(=O)[C@H](CC(C)C)NC(=O)[C@H](CCSC)NC(=O)[C@H](CCCCN)NC(=O)[C@H](CO)NC(=O)[C@H](CO)NC(=O)[C@H](CCSC)NC(=O)[C@H](CC(C)C)NC(=O)[C@H](CC(N)=O)NC(=O)[C@@H](NC(=O)[C@@H](NC(=O)[C@H](CO)NC(=O)[C@H](CC(C)C)NC(=O)[C@H](CS)NC(=O)[C@H](CCCNC(=N)N)NC(=O)[C@H](CC(=O)O)NC(=O)[C@H](Cc1c[nH]c2ccccc12)NC(=O)[C@H](Cc1ccccc1)NC(=O)[C@H](C)NC(=O)[C@H](CCC(=O)O)NC(=O)[C@@H](N)CCCCN)C(C)C)[C@@H](C)CC)C(=O)N[C@@H](CC(N)=O)C(=O)N[C@@H](C)C(=O)O
inhibition (Cyclin-dependent kinase 5, with p25 (CDK5, Homo sapiens, UniProt Q00535); enzyme activity, inhibitor, radiometric; 500 µM): 72%

Cc1ccc(C(=O)Nc2ccc(CN3CCN(C)CC3)c(C(F)(F)F)c2)cc1C#Cc1cnc2cccnn12
remaining activity (CDKL2; enzyme activity; 23.5 nM): 0%

O=C(Nc1ccc([N+](=O)[O-])cc1Cl)c1cc2ccccc2s1
inhibition (MAOA; enzyme activity, inhibitor; 1 µM, 20 min): 11%

CN(C(=O)n1cnc(-c2ccc[n+]([O-])c2)c1)C1CCCCC1
kinact/KI (Fatty-acid amide hydrolase 1 (Faah, Rattus norvegicus, UniProt P97612); enzyme activity, inhibitor): 1240 M⁻¹ s⁻¹

CN1CC(Oc2cnc(C#N)cc2-c2ccn3nc(NC(=O)C4CC4)cc3c2)C1
inhibition (Wee1-like protein kinase 2 (WEE2, Homo sapiens, UniProt P0C1S8); enzyme activity, inhibitor; 1 µM): 3%

CCCOc1ccc(OC)c(F)c1C(=O)c1ccc(C(=O)N[C@@H]2CNC[C@H]2NC(=O)c2ccc3[nH]ncc3c2)cc1
remaining activity (Rps6ka1; enzyme activity, inhibitor; 50 nM): 106%

O=C(Nc1ccccc1)c1cc(Cl)ccc1O
inhibition (MAOA; enzyme activity, inhibitor; 1 µM, 20 min): 20%

COc1cccc(Nc2nc3cc(C(=O)O)ccc3c3cnccc23)c1
remaining activity (HIPK3; enzyme activity, inhibitor, radiometric; 1 µM): 8%

O=C(Nc1ccc([N+](=O)[O-])cc1C(F)(F)F)c1cc(Cl)ccc1O
inhibition (MAOA; enzyme activity, inhibitor; 1 µM, 20 min): 13%

O=C(O)c1ccc2c(c1)nc(Nc1ccccc1)c1ccncc12
remaining activity (HIPK3; enzyme activity, inhibitor, radiometric; 1 µM): 20%

Oc1cccc(Nc2nc(-c3ccc(F)cc3F)cs2)c1
inhibition (ADRA1A; cell-free assay; 10 µM): 35.2%
